The species named for test [1] is Mus musculus. Description: Concentration of the Compound that inhibits electrically-induced contractions of the mouse vas deferens by 50%. The class given is functional, organism-based. The method, boiled down: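 Electrically stimulated isolated mouse vas deferens at 37 °C. Buffer had no tyrosine, ascorbic acid or disodium edetate. IC50 is the concentration that halves contractions, given as mean ± SD of two or three experiments.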

The target of a further test is Mu-type opioid receptor (Rattus norvegicus, UniProt P33535). In words: Compound was evaluated for its binding affinity by displacement of [3H]- DAMPGO from opioid receptor mu by using opioid radioligand binding assay. The method, boiled down: (§1)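 Male Sprague-Dawley rat forebrain membranes in 50 mM Tris, pH 7.4. Competition against [3H]DSLET (2 nM final, δ) or [3H]DAMPGO (4 nM final, μ). Nonspecific binding defined with 10 μM levorphan. Incubated 60–90 min at 25 °C, then filtered on GF/B and counted. Ki given as mean ± SEM from at least three experiments.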
Sequence of Mu-type opioid receptor (P33535 whole entry): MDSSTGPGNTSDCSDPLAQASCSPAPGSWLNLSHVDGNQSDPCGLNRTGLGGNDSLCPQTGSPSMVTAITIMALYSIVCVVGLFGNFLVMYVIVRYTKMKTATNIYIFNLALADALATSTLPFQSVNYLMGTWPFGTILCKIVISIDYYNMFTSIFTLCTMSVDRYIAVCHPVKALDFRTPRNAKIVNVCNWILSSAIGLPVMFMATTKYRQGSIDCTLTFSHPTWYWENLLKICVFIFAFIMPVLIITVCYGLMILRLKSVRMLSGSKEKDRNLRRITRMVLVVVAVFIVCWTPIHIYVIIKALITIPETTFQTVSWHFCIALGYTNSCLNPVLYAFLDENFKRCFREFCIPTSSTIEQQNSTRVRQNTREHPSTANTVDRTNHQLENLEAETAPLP
(In general: Displacement assays read how much labelled ligand stays bound in the presence of the test substance.)

The target in test [2] is Delta-type opioid receptor (Rattus norvegicus, UniProt P33533). In words: Compound was evaluated for its binding affinity by displacement [3H]- DSLET from Opioid receptor delta 1 by using opioid radioligand binding assay. The method in brief:
as §1

The next test relates to NG108-15. In words: Concentration that inhibited PGE-stimulated cAMP formation by 50%, in NG108-15 cells. As to conditions: Murinae. The class given is functional, cell-based. The method in brief: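 NG108-15 neuroblastoma cells stimulated with PGE1. cAMP measured by radioimmunoassay. EC50 is the concentration that inhibits 50% of stimulated cAMP formation, given as mean ± SD of two determinations.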
A general note: Cyclic AMP is a second messenger, typically raised through Gs and lowered through Gi signalling.

For test [3], the species on record is Mus musculus. Description: Antinociceptive effect determined at 30 min post injection by tail flick test. The class given is functional, organism-based. The method in brief:
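Male CD-1 mice, 20–30 g, screened beforehand (TFL ≤ 4.0 s or HPL ≤ 15 s). Groups of 10 dosed sc with vehicle or 10, 30 or 100 mg/kg at 10 mL/kg. Radiant-heat beam focused on blackened tail, and withdrawal latency read by photosensor as the mean of two readings (12 s cutoff). ED50 ± SE in mg/kg taken at 30 min.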
A general note: Thermal pain tests record how soon the animal reacts.

The species entered for test [4] is Mus musculus. Description: Antinociceptive effect determined at 30 min post injection by writhing test. The class given is functional, organism-based.
The target of test [5] is Mu-type opioid receptor (Rattus norvegicus) (UniProt P33535). Description: Ratio on opioid receptor mu (ki(nM)) to the opioid receptor delta (Ki(nM)).
Sequence of Mu-type opioid receptor (Rattus norvegicus) (P33535 whole entry): as above
In test [6] the test system is Mus musculus. Description: Antinociceptive effect determined at 30 min post injection by writhing test; Inactive at 30 mg/kg, the highest dose tested. The class given is functional, organism-based. The arrangement: dose 30 mg/kg.

SMILES strings stand for the structures.

Sequence of Delta-type opioid receptor (P33533 whole entry): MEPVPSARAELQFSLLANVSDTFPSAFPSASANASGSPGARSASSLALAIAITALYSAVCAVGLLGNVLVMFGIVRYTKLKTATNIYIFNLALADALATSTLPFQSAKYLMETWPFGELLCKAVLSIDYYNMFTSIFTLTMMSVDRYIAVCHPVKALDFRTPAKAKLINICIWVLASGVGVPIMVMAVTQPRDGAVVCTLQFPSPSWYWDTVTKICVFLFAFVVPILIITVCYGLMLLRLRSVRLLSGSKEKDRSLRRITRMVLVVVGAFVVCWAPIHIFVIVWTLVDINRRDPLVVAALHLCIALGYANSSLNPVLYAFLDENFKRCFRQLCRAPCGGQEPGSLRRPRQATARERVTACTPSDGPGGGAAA

On to `COC(=O)[C@H]1NC(=O)C(Cc2ccccc2)/C=C\CNC(=O)[C@@H](NC(=O)[C@@H](N)Cc2c(C)cc(O)cc2C)C(C)(C)SSC1(C)C` (single isomer, unassigned; less polar) [listing 1 of 2 here], for which, in the test filed under Mus musculus [1], the EC50 is above 1000 nM. The Ki at Mu-type opioid receptor came out at 32 nM; in test [2] it was 45 nM.

Take `CC1(C)SSC(C)(C)[C@@H](NC(=O)[C@@H](N)Cc2ccc(O)cc2)C(=O)NCC(=O)N[C@@H](Cc2ccccc2)C(=O)N[C@H]1C(=O)O`: the values for the EC50 in the test listed under Mus musculus [1] (Mus musculus) and in the test with NG108-15 were 5.2 nM and 18 nM, respectively.

In the case of `COC(=O)[C@H]1NC(=O)C(Cc2ccccc2)/C=C\CNC(=O)[C@@H](NC(=O)[C@@H](N)Cc2c(C)cc(O)cc2C)C(C)(C)SSC1(C)C` (single isomer, unassigned; more polar) [listing 1 of 2 here], the EC50 in the test filed under Mus musculus [1] worked out at 247 nM. Also, the Ki at Mu-type opioid receptor is 1.1 nM; in test [2], 2.3 nM.

In the case of `COC(=O)[C@@H]1NC(=O)[C@H](Cc2ccccc2)NC(=O)CNC(=O)[C@H](NC(=O)[C@@H](N)Cc2c(C)cc(O)cc2C)C(C)(C)SSC1(C)C.Cl`, the EC50 in the test filed under Mus musculus [3] is 40 mg/kg; in the test listed under Mus musculus [4], 2.1 mg/kg; in the test filed under Mus musculus [1] (Mus musculus), 0.65 nM; in the test on NG108-15, 1.1 nM.

Take `COC(=O)[C@H]1NC(=O)C(Cc2ccccc2)CCCNC(=O)[C@@H](NC(=O)[C@@H](N)Cc2c(C)cc(O)cc2C)C(C)(C)SSC1(C)C` (single isomer, unassigned; more polar) [listing 1 of 2 here]: the Ratio in test [5] came to 0.5.

In the test filed under Mus musculus [1], `COC(=O)[C@H]1NC(=O)C(Cc2ccccc2)OCCNC(=O)[C@@H](NC(=O)[C@@H](N)Cc2c(C)cc(O)cc2C)C(C)(C)SSC1(C)C` (single isomer, unassigned; less polar) [listing 1 of 2 here] gave an EC50 of 143 nM. Moreover, the Ki on Mu-type opioid receptor was determined as 6.5 nM; in test [2] it was 43 nM.

Turning to `COC(=O)[C@H]1NC(=O)C(Cc2ccccc2)OCCNC(=O)[C@@H](NC(=O)[C@@H](N)Cc2c(C)cc(O)cc2C)C(C)(C)SSC1(C)C` (single isomer, unassigned; more polar) [listing 1 of 2 here], the EC50 in the test listed under Mus musculus [1] is above 1000 nM. In addition, the Ki was 150 nM on Mu-type opioid receptor and 91 nM in test [2].

Regarding `COC(=O)[C@H]1NC(=O)C(Cc2ccccc2)CCCNC(=O)[C@@H](NC(=O)[C@@H](N)Cc2c(C)cc(O)cc2C)C(C)(C)SSC1(C)C` (single isomer, unassigned; less polar) [listing 1 of 2 here], the Ratio in test [5] is 2.3.

With `COC(=O)[C@H]1NC(=O)C(Cc2ccccc2)/C=C\CNC(=O)[C@@H](NC(=O)[C@@H](N)Cc2c(C)cc(O)cc2C)C(C)(C)SSC1(C)C` (single isomer, unassigned; less polar) [listing 2 of 2 here], the Ratio in test [5] stood at 0.7.

With `COC(=O)[C@H]1NC(=O)C(Cc2ccccc2)OCCNC(=O)[C@@H](NC(=O)[C@@H](N)Cc2c(C)cc(O)cc2C)C(C)(C)SSC1(C)C` (single isomer, unassigned; less polar) [listing 2 of 2 here], the Ratio in test [5] amounted to 0.15.

For `COC(=O)[C@H]1NC(=O)C(Cc2ccccc2)/C=C\CNC(=O)[C@@H](NC(=O)[C@@H](N)Cc2c(C)cc(O)cc2C)C(C)(C)SSC1(C)C` (single isomer, unassigned; more polar) [listing 2 of 2 here], the Ratio in test [5] was determined as 0.5.

For `COC(=O)[C@H]1NC(=O)C(Cc2ccccc2)OCCNC(=O)[C@@H](NC(=O)[C@@H](N)Cc2c(C)cc(O)cc2C)C(C)(C)SSC1(C)C` (single isomer, unassigned; more polar) [listing 2 of 2 here], in test [5], the Ratio is 1.7.

Consider `COC(=O)[C@H]1NC(=O)C(Cc2ccccc2)CCCNC(=O)[C@@H](NC(=O)[C@@H](N)Cc2c(C)cc(O)cc2C)C(C)(C)SSC1(C)C` (single isomer, unassigned; less polar) [listing 2 of 2 here], for which the inhibition constant (Ki) on Mu-type opioid receptor amounted to 176 nM; in test [2], 79 nM.

As for `COC(=O)[C@H]1NC(=O)C(Cc2ccccc2)CCCNC(=O)[C@@H](NC(=O)[C@@H](N)Cc2c(C)cc(O)cc2C)C(C)(C)SSC1(C)C` (single isomer, unassigned; more polar) [listing 2 of 2 here], in the test filed under Mus musculus [1] (Mus musculus), the EC50 was above 1000 nM. The Ki on Mu-type opioid receptor came to 11 nM; in test [2] it was 21 nM.

Regarding `COC(=O)[C@@H]1NC(=O)[C@H](Cc2ccccc2)NC(=O)CNC(=O)[C@H](NC(=O)[C@@H](N)Cc2ccc(O)cc2)C(C)(C)SSC1(C)C.Cl`, the EC50 is 10.5 nM in the test listed under Mus musculus [1] (Mus musculus), 21 nM with NG108-15 and “Not Active” in the test on Mus musculus [6].

In general, Ki refers to a dissociation constant, usually derived from enzyme kinetics or from competition with a known ligand.

For the origin of these results see ChEMBL document CHEMBL1125510, “Analogs of the delta opioid receptor selective cyclic peptide [2-D-penicillamine,5-D-penicillamine]-enkephalin: 2',6'-dimethyltyrosine and Gly3-Phe4 amide bond isostere substitutions” (J Med Chem, 1992).
